Measured values published in ChEMBL document CHEMBL1152850, “Efficient inhibition of the Alzheimer's disease beta-secretase by membrane targeting” (Science, 2008).
Active and inactive are the calls of the source. The calls are words filed in the database; no cut-off is given here. Square brackets hold non-standard residues; d marks the D form. Peptide text beside a SMILES is read from it. * marks the point of attachment. Piperazinyl(4-RhodamineB) = CCN(CC)c1ccc2c(-c3ccccc3C(=O)N3CCN(*)CC3)c3ccc(=[N+](CC)CC)cc-3oc2c1; X4 = CC(C)CCC[C@@H](C)[C@H]1CC[C@H]2[C@@H]3CC[C@H]4C[C@@H](OCC(=O)*)CC[C@]4(C)[C@H]3CC[C@]12C; X1 = CC(C)CCC[C@@H](C)[C@H]1CC[C@H]2[C@@H]3CCC4C[C@@H](O*)CC[C@]4(C)[C@H]3CC[C@]12C; Sta = CC(C)C[C@H](N)[C@@H](O)CC(=O)O; PEG4 = NCCOCCOCCOCCOCCC(=O)O; PEG3 = NCCOCCOCCOCCC(=O)O; X3 = CCCCCCCCCCCCCCCCO*; X2 = CCCCCCCCCCCCCCO*; βAla = NCCC(=O)O

Key:
[1] = molecular target: Beta-secretase 1 (Homo sapiens) (UniProt P56817); assay: Inhibition of BACE1 mediated APP cleavage in human HeLa cells expressing swAPP at 200 nM after 4 hrs; format: cell-based
In short: (§1)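 HeLa-swAPP cells incubated with compounds at 20 nM or 200 nM for 4 hours; harvested medium assayed for sAPPβ and expressed as percent inhibition of β cleavage, mean ± SD.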

[2] = molecular target: Beta-secretase 1 (Homo sapiens) (UniProt P56817); assay: Inhibition of BACE1 mediated APP cleavage in human HeLa cells expressing swAPP at 20 nM after 4 hrs; format: cell-based; in short: as §1
[3] = molecular target: Beta-secretase 1 (Homo sapiens) (UniProt P56817); assay: Inhibition of BACE1 ectodomain relative to control
[4] = test system: Mus musculus; assay: Reduction in amyloid beta production in transgenic swAPP/PSDE9 mouse expressing APP KM670/671NL mutant and presenilin-1 […] at 10 mM dosed stereotaxically into hippocampus after 4 hrs; format: functional, organism-based
In short: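 APPsw/PSΔE9 transgenic mice given a stereotaxic injection into the hippocampus, with DMSO as solvent control; hippocampal Aβ measured 4 hours later. Means ± SD, Student t test.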

[5] = molecular target: Beta-secretase 1 (Homo sapiens) (UniProt P56817); assay: Inhibition of BACE1 mediated APP cleavage in human HeLa cells expressing swAPP assessed as as beta cleaved ectodomain of APP level; format: cell-based
[6] = molecular target: Beta-secretase 1 (Mus musculus) (UniProt P56818); assay: Inhibition of BACE1 mediated APP cleavage in mouse N2a cells expressing swAPP by electrochemiluminescence assay; format: cell-based
[7] = molecular target: Beta-secretase 1 (Homo sapiens) (UniProt P56817); assay: Inhibition of BACE1 mediated APP cleavage in human HeLa cells expressing swAPP at 200 nM by electrochemiluminescence assay; format: cell-based
[8] = molecular target: Beta-secretase 1 (Homo sapiens) (UniProt P56817); assay: Inhibition of BACE1 mediated APP cleavage in human HeLa cells expressing swAPP at 2 uM after 4 hrs by immunoblot; format: cell-based
[9] = test system: HeLa; assay: Increase in alpha secretase mediated APP cleavage in human HeLa cells expressing swAPP assessed as alpha cleaved ectodomain of APP at 200 nM by electrochemiluminescence assay; format: cell-based
[10] = test system: HeLa; assay: Increase in alpha secretase mediated APP cleavage in human HeLa cells expressing swAPP at 2 uM after 4 hrs by immunoblot; format: cell-based
[11] = test system: Drosophila; assay: Reduction on lethality of Drosophila w:actin-GAL4/Cyo;UASDPsn/Tm3 flies expressing presenilin mutant assessed as increase in survival by measuring eclosion numbers 4 mM dosed in diet; format: functional, organism-based
[12] = molecular target: Beta-secretase 1 (Homo sapiens) (UniProt P56817); assay: Inhibition of BACE1 mediated APP cleavage in human HeLa cells expressing swAPP assessed as amyloid beta production at 2 uM after 4 hrs by immunoblot; format: cell-based
[13] = test system: Drosophila; assay: Reduction on lethality of Drosophila UAS-APP/UAS-APP; UAS-BACE523/UAS-BACE523 flies expressing BACE mutant assessed as increase in survival by measuring eclosion numbers 4 mM dosed in diet; format: functional, organism-based
[14] = molecular target: Beta-secretase 1 (Homo sapiens) (UniProt P56817); assay: Inhibition of BACE1 mediated APP cleavage in human HeLa cells expressing swAPP assessed as amyloid beta production using rhodamine-labeled compound at 2 uM; format: cell-based
In short: (§2)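 Rhodamine-labeled inhibitors at 2 μM on HeLa-swAPP cells; medium analyzed by ECL for sAPPβ and Aβ40, with viability (percent survival). Means ± SD, representative of three independent experiments.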

[15] = molecular target: Beta-secretase 1 (Homo sapiens) (UniProt P56817); assay: Inhibition of BACE1 mediated APP cleavage in human HeLa cells expressing swAPP assessed as beta cleaved ectodomain of APP level using rhodamine-labeled compound at 0.1 mM; format: cell-based
In short: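 HeLa-swAPP cells treated with a range of concentrations of the sterol-linked inhibitor; β-cleaved ectodomain detected by immunostaining and imaging, nuclei counterstained with DAPI.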

[16] = molecular target: Beta-secretase 1 (Homo sapiens) (UniProt P56817); assay: Inhibition of BACE1 mediated APP cleavage in human HeLa cells expressing swAPP assessed as as beta cleaved ectodomain of APP level using rhodamine-labeled compound at 2 uM; format: cell-based; in short: as §2

Chain of Beta-secretase 1 (Homo sapiens) (P56817 whole entry, the tested form may be a part): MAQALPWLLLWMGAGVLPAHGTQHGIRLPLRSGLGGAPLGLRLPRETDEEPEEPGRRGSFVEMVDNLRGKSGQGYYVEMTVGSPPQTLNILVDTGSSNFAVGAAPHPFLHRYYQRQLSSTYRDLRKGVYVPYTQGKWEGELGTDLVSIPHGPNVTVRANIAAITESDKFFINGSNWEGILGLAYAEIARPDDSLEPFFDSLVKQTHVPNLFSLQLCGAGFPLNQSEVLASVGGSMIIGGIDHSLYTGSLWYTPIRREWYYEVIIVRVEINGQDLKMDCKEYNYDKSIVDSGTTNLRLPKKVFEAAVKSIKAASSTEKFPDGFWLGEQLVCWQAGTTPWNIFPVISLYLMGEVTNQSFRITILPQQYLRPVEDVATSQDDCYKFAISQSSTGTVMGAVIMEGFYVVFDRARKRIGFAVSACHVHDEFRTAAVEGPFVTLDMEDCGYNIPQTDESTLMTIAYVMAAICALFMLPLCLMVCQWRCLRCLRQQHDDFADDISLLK
Chain of Beta-secretase 1 (Mus musculus) (P56818 whole entry): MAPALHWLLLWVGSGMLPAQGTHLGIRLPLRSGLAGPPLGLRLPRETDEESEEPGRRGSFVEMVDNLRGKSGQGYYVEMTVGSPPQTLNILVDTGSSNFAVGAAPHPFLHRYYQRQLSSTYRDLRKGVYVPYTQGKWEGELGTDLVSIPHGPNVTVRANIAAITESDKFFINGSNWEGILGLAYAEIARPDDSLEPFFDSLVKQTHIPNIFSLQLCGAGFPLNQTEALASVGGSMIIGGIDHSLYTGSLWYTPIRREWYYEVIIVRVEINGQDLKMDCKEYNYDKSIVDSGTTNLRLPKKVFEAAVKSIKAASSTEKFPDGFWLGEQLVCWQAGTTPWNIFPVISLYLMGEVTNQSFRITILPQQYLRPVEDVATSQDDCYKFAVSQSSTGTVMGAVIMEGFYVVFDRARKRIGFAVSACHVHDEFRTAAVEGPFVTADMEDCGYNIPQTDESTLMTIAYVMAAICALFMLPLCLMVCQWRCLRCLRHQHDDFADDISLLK

CCCCCCCCCCCCCCCCOC(=O)C[C@H](NC(=O)CCOCCOCCOCCOCCNC(=O)CCOCCOCCOCCNC(=O)CCOCCOCCOCCOCCNC(=O)CCOCCOCCOCCNC(=O)CCOCCOCCOCCOCCNC(=O)[C@H](Cc1ccccc1)NC(=O)[C@H](CCC(=O)O)NC(=O)[C@H](C)NC(=O)[C@@H](NC(=O)C[C@H](O)[C@H](CC(C)C)NC(=O)[C@H](CC(N)=O)NC(=O)[C@@H](NC(=O)[C@@H](N)CCC(=O)O)C(C)C)C(C)C)C(N)=O (H-EVN[Sta]VAEF[PEG4][PEG3][PEG4][PEG3][PEG4]D(X3)-NH2)
inhibition [1]: Active
inhibition [2]: Active

CC(C)C[C@H](NC(=O)[C@H](CC(N)=O)NC(=O)[C@@H](NC(=O)[C@@H](N)CCC(=O)O)C(C)C)[C@@H](O)CC(=O)N[C@H](C(=O)N[C@@H](C)C(=O)N[C@@H](CCC(=O)O)C(=O)N[C@@H](Cc1ccccc1)C(N)=O)C(C)C (HELM PEPTIDE1{E.V.N.[CC(C)C[C@H](N[*:1])[C@@H](O)CC(=O)[*:2]].V.A.E.F.[am]}$$$$V2.0)
inhibition [3]: Active
inhibition [4]: inactive
inhibition [5]: inactive
inhibition [6]: inactive

CCN(CC)c1ccc2c(-c3ccccc3C(=O)N3CCN(C(=O)CC[C@H](NC(=O)CCNC(=O)[C@H](CCCN=C(N)N)NC(=O)[C@H](CCCN=C(N)N)NC(=O)CO[C@H]4CC[C@@]5(C)[C@@H](CC[C@@H]6[C@@H]5CC[C@]5(C)[C@@H]([C@H](C)CCCC(C)C)CC[C@@H]65)C4)C(=O)NCCC(=O)NCC(=O)N[C@@H](CCC(=O)O)C(=O)N[C@H](C(=O)N[C@@H](CC(N)=O)C(=O)N[C@@H](CC(C)C)[C@@H](O)CC(=O)N[C@H](C(=O)N[C@@H](C)C(=O)N[C@@H](CCC(=O)O)C(=O)N[C@@H](Cc4ccccc4)C(N)=O)C(C)C)C(C)C)CC3)c3ccc(=[N+](CC)CC)cc-3oc2c1 (X4-RR[βAla]E(Piperazinyl(4-RhodamineB))[βAla]GEVN[Sta]VAEF-NH2)
inhibition [7]: inactive

CCCCCCCCCCCCCCOC(=O)C[C@H](NC(=O)CCOCCOCCOCCOCCNC(=O)CCOCCOCCOCCNC(=O)CCOCCOCCOCCOCCNC(=O)CCOCCOCCOCCNC(=O)CCOCCOCCOCCOCCNC(=O)[C@H](Cc1ccccc1)NC(=O)[C@H](CCC(=O)O)NC(=O)[C@H](C)NC(=O)[C@@H](NC(=O)C[C@H](O)[C@H](CC(C)C)NC(=O)[C@H](CC(N)=O)NC(=O)[C@@H](NC(=O)[C@@H](N)CCC(=O)O)C(C)C)C(C)C)C(N)=O (H-EVN[Sta]VAEF[PEG4][PEG3][PEG4][PEG3][PEG4]D(X2)-NH2)
inhibition [1]: Active
inhibition [2]: Active

CC(C)CCC[C@@H](C)[C@H]1CC[C@H]2[C@@H]3CCC4C[C@@H](OC(=O)C[C@H](NC(=O)CCOCCOCCOCCOCCNC(=O)CCOCCOCCOCCNC(=O)CCOCCOCCOCCOCCNC(=O)CCOCCOCCOCCNC(=O)CCOCCOCCOCCOCCNC(=O)[C@H](Cc5ccccc5)NC(=O)[C@H](CCC(=O)O)NC(=O)[C@H](C)NC(=O)[C@@H](NC(=O)C[C@H](O)[C@H](CC(C)C)NC(=O)[C@H](CC(N)=O)NC(=O)[C@@H](NC(=O)[C@@H](N)CCC(=O)O)C(C)C)C(C)C)C(N)=O)CC[C@]4(C)[C@H]3CC[C@]12C (stereo partly specified) (H-EVN[Sta]VAEF[PEG4][PEG3][PEG4][PEG3][PEG4]D(X1)-NH2)
inhibition [8]: Active
inhibition [9]: Active
inhibition [10]: Active
inhibition [11]: Active
Activity [4]: Active
inhibition [12]: Active
inhibition [13]: Active
inhibition [14]: Active
inhibition [15]: Active
inhibition [6]: Active
inhibition [16]: Active

CC(C)C[C@H](NC(=O)[C@H](CC(N)=O)NC(=O)[C@@H](NC(=O)[C@@H](N)CCC(=O)O)C(C)C)[C@@H](O)CC(=O)N[C@H](C(=O)N[C@@H](C)C(=O)N[C@@H](CCC(=O)O)C(=O)N[C@@H](Cc1ccccc1)C(=O)NCCOCCOCCOCCOCCC(=O)NCCOCCOCCOCCC(=O)NCCOCCOCCOCCOCCC(=O)NCCOCCOCCOCCC(=O)NCCOCCOCCOCCOCCC(N)=O)C(C)C (H-EVN[Sta]VAEF[PEG4][PEG3][PEG4][PEG3][PEG4]-NH2)
inhibition [7]: inactive
